Test results reported in ChEMBL document CHEMBL1649458, “Antibiotic resistance in Pseudomonas aeruginosa strains with increased mutation frequency due to inactivation of the DNA oxidative repair system” (2009).
Converted amounts (≈) assume the structure as drawn. The source made the active and inactive calls. No cut-off for these calls is given here.

What was measured:
Pseudomonas aeruginosa [1] = test: Antimicrobial activity against Pseudomonas aeruginosa PAO1 harboring DNA oxidative repair system mutY mutant gene complemented with wild type DNA oxidative repair system mutY gene; format: functional, organism-based
Pseudomonas aeruginosa [2] = test: Antimicrobial activity against Pseudomonas aeruginosa PAO1 by Etest; format: functional
Procedure, shortened: (§1)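 MICs by Etest per manufacturer's instructions on P. aeruginosa strains grown in LB; plates incubated at 37°C.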

Pseudomonas aeruginosa [3] = test: Antimicrobial activity against Pseudomonas aeruginosa PAO1 harboring DNA oxidative repair system deltamutY::Gm mutant gene by Etest; format: functional; procedure, shortened: as §1
Pseudomonas aeruginosa [4] = test: Antimicrobial activity against Pseudomonas aeruginosa PAO1 harboring DNA oxidative repair system deltamutT::Gm mutant gene by Etest; format: functional; procedure, shortened: as §1
Pseudomonas aeruginosa [5] = test: Antimicrobial activity against Pseudomonas aeruginosa PAO1 harboring DNA oxidative repair system deltamutM::Gm mutant gene by Etest; format: functional; procedure, shortened: as §1
Pseudomonas aeruginosa [6] = test: Antimicrobial activity against Pseudomonas aeruginosa PAO1 assessed as microbial doubling time; format: functional
Procedure, shortened: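 Overnight LB cultures diluted to OD600 0.01 in LB and grown at 37°C. OD600 read every 20 min until stationary phase. OD600 plotted against time on a semilog scale, and doubling time taken from the slope of the straight exponential-phase segment. Value is the mean of three separate cultures ± standard deviation.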

Pseudomonas aeruginosa [7] = test: Antimicrobial activity against Pseudomonas aeruginosa PAO1 harboring DNA oxidative repair system deltamutY::Gm mutant gene assessed as doubling time; format: functional
Procedure, shortened: (§2)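 Overnight LB cultures adjusted to OD600 0.01 and grown at 37°C; OD600 read every 20 min to stationary phase. Doubling time taken from the slope of the exponential phase on a semilog plot; mean ± SD of three individual cultures.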

Pseudomonas aeruginosa [8] = test: Antimicrobial activity against Pseudomonas aeruginosa PAO1 harboring DNA oxidative repair system deltamutT::Gm mutant gene assessed as doubling time; format: functional; procedure, shortened: as §2
Pseudomonas aeruginosa [9] = test: Antimicrobial activity against Pseudomonas aeruginosa PAO1 harboring DNA oxidative repair system deltamutM::Gm mutant gene assessed as doubling time; format: functional; procedure, shortened: as §2
Pseudomonas aeruginosa [10] = test: Antimicrobial activity against Pseudomonas aeruginosa PAO1 harboring DNA oxidative repair system […] mutant gene complemented with wild type DNA oxidative repair system mutY gene; format: functional, organism-based
Pseudomonas aeruginosa [11] = test: Antimicrobial activity against Pseudomonas aeruginosa PAO1 harboring DNA oxidative repair system mutT mutant gene selected in presence of ciprofloxacin by Etest; format: functional
Procedure, shortened: (§3)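 Resistant colonies picked from population-analysis plates (5% blood agar with twofold antibiotic dilutions) and passaged three times in antibiotic-free LB before Etest MIC determination. MIC is the mean of four colonies, two successive determinations per colony; PAO1 after tobramycin selection is the mean of two colonies.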

Pseudomonas aeruginosa [12] = test: Antimicrobial activity against Pseudomonas aeruginosa PAO1 selected in presence of Ceftazidime by Etest; format: functional; procedure, shortened: as §3
Pseudomonas aeruginosa [13] = test: Antimicrobial activity against Pseudomonas aeruginosa PAO1 harboring DNA oxidative repair system mutY mutant gene selected in presence of Ceftazidime by Etest; format: functional; procedure, shortened: as §3
Pseudomonas aeruginosa [14] = test: Antimicrobial activity against Pseudomonas aeruginosa PAO1 harboring DNA oxidative repair system mutM mutant gene selected in presence of Ceftazidime by Etest; format: functional; procedure, shortened: as §3
Pseudomonas aeruginosa [15] = test: Antimicrobial activity against Pseudomonas aeruginosa PAO1 harboring DNA oxidative repair system mutT mutant gene selected in presence of Ceftazidime by Etest; format: functional; procedure, shortened: as §3
Pseudomonas aeruginosa [16] = test: Antimicrobial activity against Pseudomonas aeruginosa PAO1 selected in presence of tobramycin by Etest; format: functional; procedure, shortened: as §3
Pseudomonas aeruginosa [17] = test: Antimicrobial activity against Pseudomonas aeruginosa PAO1 harboring DNA oxidative repair system mutY mutant gene selected in presence of tobramycin by Etest; format: functional; procedure, shortened: as §3
Pseudomonas aeruginosa [18] = test: Antimicrobial activity against Pseudomonas aeruginosa PAO1 harboring DNA oxidative repair system mutM mutant gene selected in presence of tobramycin by Etest; format: functional; procedure, shortened: as §3
Pseudomonas aeruginosa [19] = test: Antimicrobial activity against Pseudomonas aeruginosa PAO1 harboring DNA oxidative repair system mutT mutant gene selected in presence of tobramycin by Etest; format: functional; procedure, shortened: as §3
Pseudomonas aeruginosa [20] = test: Antimicrobial activity against Pseudomonas aeruginosa PAO1 selected in presence of ciprofloxacin by Etest; format: functional; procedure, shortened: as §3
Pseudomonas aeruginosa [21] = test: Antimicrobial activity against Pseudomonas aeruginosa PAO1 harboring DNA oxidative repair system mutY mutant gene selected in presence of ciprofloxacin by Etest; format: functional; procedure, shortened: as §3
Pseudomonas aeruginosa [22] = test: Antimicrobial activity against Pseudomonas aeruginosa PAO1 harboring DNA oxidative repair system mutM mutant gene selected in presence of ciprofloxacin by Etest; format: functional; procedure, shortened: as §3
Pseudomonas aeruginosa [23] = test: Selectivity ratio of MIC for Pseudomonas aeruginosa PAO1 harboring DNA oxidative repair system mutY mutant gene selected in presence of tobramycin to MIC for Pseudomonas aeruginosa PAO1 harboring DNA oxidative repair system mutY mutant gene; format: functional
Pseudomonas aeruginosa [24] = test: Selectivity ratio of MIC for Pseudomonas aeruginosa PAO1 harboring DNA oxidative repair system mutT mutant gene selected in presence of tobramycin to MIC for Pseudomonas aeruginosa PAO1 harboring DNA oxidative repair system mutT mutant gene; format: functional
Pseudomonas aeruginosa [25] = test: Antimicrobial activity against Pseudomonas aeruginosa PAO1 harboring DNA oxidative repair system mutT mutant gene complemented with wild type DNA oxidative repair system mutT gene; format: functional, organism-based

SMILES	Activity (Pseudomonas aeruginosa [1])	MIC (Pseudomonas aeruginosa [2])	MIC (Pseudomonas aeruginosa [3])	MIC (Pseudomonas aeruginosa [4])	MIC (Pseudomonas aeruginosa [5])	Time (Pseudomonas aeruginosa [6])	Time (Pseudomonas aeruginosa [7])	Time (Pseudomonas aeruginosa [8])	Time (Pseudomonas aeruginosa [9])	Activity (Pseudomonas aeruginosa [10])	MIC (Pseudomonas aeruginosa [11])	MIC (Pseudomonas aeruginosa [13])	MIC (Pseudomonas aeruginosa [14])	MIC (Pseudomonas aeruginosa [16])	MIC (Pseudomonas aeruginosa [17])	MIC (Pseudomonas aeruginosa [18])	MIC (Pseudomonas aeruginosa [19])	MIC (Pseudomonas aeruginosa [20])	MIC (Pseudomonas aeruginosa [21])	MIC (Pseudomonas aeruginosa [22])	other results
C[C@H]1[C@H](NC(=O)/C(=N\OC(C)(C)C(=O)O)c2csc(N)n2)C(=O)N1S(=O)(=O)O [AZTREONAM]	Active	1.5 µg/mL (≈ 3.44 µM)	1 µg/mL (≈ 2.3 µM)	1.5 µg/mL (≈ 3.44 µM)	1.5 µg/mL (≈ 3.44 µM)	26 min	25.7 min	27.7 min	27.3 min	Active	–	–	–	–	–	–	–	–	–	–	–
CC(C)(O/N=C(\C(=O)N[C@@H]1C(=O)N2C(C(=O)[O-])=C(C[n+]3ccccc3)CS[C@H]12)c1csc(N)n1)C(=O)O [CEFTAZIDIME]	–	2 µg/mL (≈ 3.66 µM)	1.5 µg/mL (≈ 2.74 µM)	2 µg/mL (≈ 3.66 µM)	1.5 µg/mL (≈ 2.74 µM)	26 min	25.7 min	27.7 min	27.3 min	–	0.44 µg/mL	18 µg/mL	26 µg/mL	0.5 µg/mL	0.69 µg/mL	0.63 µg/mL	0.38 µg/mL	0.44 µg/mL	0.47 µg/mL	0.44 µg/mL	MIC (Pseudomonas aeruginosa [12]): 20 µg/mL; MIC (Pseudomonas aeruginosa [15]): 18 µg/mL
O=C(N[C@H](CO)[C@H](O)c1ccc([N+](=O)[O-])cc1)C(Cl)Cl [CHLORAMPHENICOL]	–	–	–	–	–	–	–	–	–	–	256 µg/mL	–	–	28 µg/mL	86 µg/mL	56 µg/mL	20 µg/mL	256 µg/mL	256 µg/mL	256 µg/mL	fold change (FC) (Pseudomonas aeruginosa [23]): 2; fold change (FC) (Pseudomonas aeruginosa [24]): 3
O=C(O)c1cn(C2CC2)c2cc(N3CCNCC3)c(F)cc2c1=O [CIPROFLOXACIN]	–	0.19 µg/mL (≈ 0.573 µM)	0.19 µg/mL (≈ 0.573 µM)	–	0.19 µg/mL (≈ 0.573 µM)	26 min	25.7 min	27.7 min	27.3 min	–	0.75 µg/mL	0.17 µg/mL	0.13 µg/mL	0.32 µg/mL	0.16 µg/mL	0.11 µg/mL	0.08 µg/mL	0.75 µg/mL	0.75 µg/mL	0.88 µg/mL	MIC (Pseudomonas aeruginosa [15]): 0.16 µg/mL
CCN1CCN(C(=O)N[C@@H](C(=O)N[C@@H]2C(=O)N3[C@@H]2SC(C)(C)[C@@H]3C(=O)O)c2ccccc2)C(=O)C1=O [PIPERACILLIN]	Active	2 µg/mL (≈ 3.86 µM)	2 µg/mL (≈ 3.86 µM)	2 µg/mL (≈ 3.86 µM)	2 µg/mL (≈ 3.86 µM)	26 min	25.7 min	27.7 min	27.3 min	Active	–	–	–	–	–	–	–	–	–	–	–
CN(C)[C@@H]1C(O)=C(C(N)=O)C(=O)[C@@]2(O)C(O)=C3C(=O)c4c(O)cccc4[C@@](C)(O)[C@H]3C[C@@H]12 [TETRACYCLINE]	–	–	–	–	–	–	–	–	–	–	256 µg/mL	–	–	10 µg/mL	5.5 µg/mL	18 µg/mL	4.25 µg/mL	256 µg/mL	256 µg/mL	256 µg/mL	–
NC[C@H]1O[C@H](O[C@H]2[C@H](O)[C@@H](O[C@H]3O[C@H](CO)[C@@H](O)[C@H](N)[C@H]3O)[C@H](N)C[C@@H]2N)[C@H](N)C[C@@H]1O [TOBRAMYCIN]	Active	1.5 µg/mL (≈ 3.21 µM)	1.5 µg/mL (≈ 3.21 µM)	1.5 µg/mL (≈ 3.21 µM)	1.5 µg/mL (≈ 3.21 µM)	26 min	25.7 min	27.7 min	27.3 min	Active	1.25 µg/mL	2 µg/mL	2 µg/mL	6 µg/mL	3.75 µg/mL	3.5 µg/mL	0.9 µg/mL	1.06 µg/mL	1.37 µg/mL	1.19 µg/mL	Activity (Pseudomonas aeruginosa [25]): Active; MIC (Pseudomonas aeruginosa [12]): 1.75 µg/mL; MIC (Pseudomonas aeruginosa [15]): 2 µg/mL
